ChEMBL document CHEMBL5058577, “EUbOPEN Chemogenomics Library 2 (Multiplex)” (2022)

System: U2OS
Test: Multiplex assay against U2OS
Format: toxicity, cell-based
Conditions: human
Method in brief: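 Compound was added to live cells that had been stained at seeding with Hoechst33342, BioTracker Green Microtubule Cytoskeleton Dye, MitoTracker Red and Annexin V Alexa Fluor 680, and imaging followed on a CQ1 microscope at 37°C and 5% CO2. CellPathfinder machine-learning gating divided cells into Hoechst high-intensity objects or normal cells, normal cells into healthy, pyknosed or fragmented nuclei, and pyknosed cells into mitotic or apoptotic. Tubulin, mitochondrial-mass and membrane-permeability phenotypes are per cents of healthy-nucleus cells.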

[1] = 12 h, 1 µM, compound concentration 1 uM, replicate 1
[2] = 12 h, 1 µM, compound concentration 1 uM, replicate 2
[3] = 12 h, 10 µM, compound concentration 10 uM, replicate 1
[4] = 12 h, 10 µM, compound concentration 10 uM, replicate 2
[5] = 24 h, 1 µM, compound concentration 1 uM, replicate 1
[6] = 24 h, 1 µM, compound concentration 1 uM, replicate 2
[7] = 24 h, 10 µM, compound concentration 10 uM, replicate 1
[8] = 24 h, 10 µM, compound concentration 10 uM, replicate 2
[9] = 48 h, 1 µM, compound concentration 1 uM, replicate 1
[10] = 48 h, 1 µM, compound concentration 1 uM, replicate 2
[11] = 48 h, 10 µM, compound concentration 10 uM, replicate 1
[12] = 48 h, 10 µM, compound concentration 10 uM, replicate 2

## COc1ccc2[nH]c(I)c(CCNC(C)=O)c2c1 [IODOMELATONIN]
[1]
  Population Apoptotic (%): 68%
  Population Fragmented Nuclei (%): 19%
  Population Healthy Nuclei (%): 74%
  Population Hoechst High Intensity Objects (%): 2%
  Population Membrane Permeable-Phenotype (%): 4%
  Population Mitochondria Different-Phenotype (%): 3%
  Population Mitotic Cells (%): 31%
  Population Normal (%): 97%
  Population Pyknosed Nuclei (%): 5%
  Population Tubulin-Different-Phenotype (%): 1%
  Total Cell Count: 282
[2]
  Population Apoptotic (%): 37%
  Population Fragmented Nuclei (%): 11%
  Population Healthy Nuclei (%): 83%
  Population Hoechst High Intensity Objects (%): 0%
  Population Membrane Permeable-Phenotype (%): 5%
  Population Mitochondria Different-Phenotype (%): 1%
  Population Mitotic Cells (%): 62%
  Population Normal (%): 99%
  Population Tubulin-Different-Phenotype (%): 2%
  Total Cell Count: 156
[3]
  Population Apoptotic (%): 77%
  Population Fragmented Nuclei (%): 25%
  Population Healthy Nuclei (%): 64%
  Population Hoechst High Intensity Objects (%): 3%
  Population Membrane Permeable-Phenotype (%): 2%
  Population Mitochondria Different-Phenotype (%): 1%
  Population Mitotic Cells (%): 22%
  Population Normal (%): 96%
  Population Pyknosed Nuclei (%): 9%
  Population Tubulin-Different-Phenotype (%): 1%
  Total Cell Count: 231
[4]
  Population Apoptotic (%): 80%
  Population Fragmented Nuclei (%): 41%
  Population Healthy Nuclei (%): 54%
  Population Hoechst High Intensity Objects (%): 0%
  Population Membrane Permeable-Phenotype (%): 10%
  Population Mitochondria Different-Phenotype (%): 6%
  Population Mitotic Cells (%): 20%
  Population Normal (%): 99%
  Population Pyknosed Nuclei (%): 3%
  Population Tubulin-Different-Phenotype (%): 2%
  Total Cell Count: 134
[5]
  Population Apoptotic (%): 86%
  Population Fragmented Nuclei (%): 16%
  Population Healthy Nuclei (%): 75%
  Population Hoechst High Intensity Objects (%): 1%
  Population Membrane Permeable-Phenotype (%): 3%
  Population Mitochondria Different-Phenotype (%): 1%
  Population Mitotic Cells (%): 13%
  Population Normal (%): 98%
  Population Pyknosed Nuclei (%): 8%
  Population Tubulin-Different-Phenotype (%): 2%
  Total Cell Count: 354
[6]
  Population Apoptotic (%): 80%
  Population Fragmented Nuclei (%): 15%
  Population Healthy Nuclei (%): 78%
  Population Membrane Permeable-Phenotype (%): 8%
  Population Mitochondria Different-Phenotype (%): 0%
  Population Mitotic Cells (%): 20%
  Population Pyknosed Nuclei (%): 5%
  Total Cell Count: 179
[7]
  Population Apoptotic (%): 95%
  Population Fragmented Nuclei (%): 25%
  Population Healthy Nuclei (%): 66%
  Population Hoechst High Intensity Objects (%): 1%
  Population Membrane Permeable-Phenotype (%): 4%
  Population Mitochondria Different-Phenotype (%): 1%
  Population Mitotic Cells (%): 4%
  Population Normal (%): 98%
  Population Pyknosed Nuclei (%): 8%
  Population Tubulin-Different-Phenotype (%): 1%
  Total Cell Count: 273
[8]
  Population Apoptotic (%): 88%
  Population Fragmented Nuclei (%): 34%
  Population Healthy Nuclei (%): 59%
  Population Membrane Permeable-Phenotype (%): 7%
  Population Mitochondria Different-Phenotype (%): 5%
  Population Mitotic Cells (%): 11%
  Population Pyknosed Nuclei (%): 5%
  Population Tubulin-Different-Phenotype (%): 2%
  Total Cell Count: 153
[9]
  Population Apoptotic (%): 92%
  Population Fragmented Nuclei (%): 12%
  Population Healthy Nuclei (%): 79%
  Population Hoechst High Intensity Objects (%): 1%
  Population Membrane Permeable-Phenotype (%): 5%
  Population Mitochondria Different-Phenotype (%): 2%
  Population Mitotic Cells (%): 7%
  Population Normal (%): 98%
  Population Pyknosed Nuclei (%): 7%
  Population Tubulin-Different-Phenotype (%): 3%
  Total Cell Count: 509
[10]
  Population Apoptotic (%): 86%
  Population Fragmented Nuclei (%): 13%
  Population Healthy Nuclei (%): 81%
  Population Membrane Permeable-Phenotype (%): 4%
  Population Mitotic Cells (%): 13%
  Population Pyknosed Nuclei (%): 5%
  Total Cell Count: 284
[11]
  Population Apoptotic (%): 97%
  Population Fragmented Nuclei (%): 21%
  Population Healthy Nuclei (%): 68%
  Population Hoechst High Intensity Objects (%): 2%
  Population Membrane Permeable-Phenotype (%): 5%
  Population Mitochondria Different-Phenotype (%): 0%
  Population Mitotic Cells (%): 2%
  Population Normal (%): 97%
  Population Pyknosed Nuclei (%): 9%
  Population Tubulin-Different-Phenotype (%): 2%
  Total Cell Count: 373
[12]
  Population Apoptotic (%): 100%
  Population Fragmented Nuclei (%): 29%
  Population Healthy Nuclei (%): 65%
  Population Hoechst High Intensity Objects (%): 0%
  Population Membrane Permeable-Phenotype (%): 7%
  Population Mitochondria Different-Phenotype (%): 5%
  Population Mitotic Cells (%): 0%
  Population Normal (%): 99%
  Population Pyknosed Nuclei (%): 5%
  Population Tubulin-Different-Phenotype (%): 4%
  Total Cell Count: 209
